Calls of active or inactive are those of the source. The calls are words filed in the database; no cut-off is given here.
Legend:
PC-3 = assay: Cytotoxicity against human PC3 cells after 2 days by sulforhodamine B assay; assay type: functional; settings: PC-3, 48 h
Procedure, shortened: (§1)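 NCI60 multi-dose screen, 59 human tumour lines available. Cells exposed to compound across a 5-log mol/L concentration range for 2 days, then fixed and stained with sulphorhodamine B, optical density read. Growth inhibition calculated against time-zero control and untreated cells. GI50 derived from the dose series, average of two replicates.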

RXF 393 = assay: Cytotoxicity against human RXF393 cells after 2 days by sulforhodamine B assay; assay type: functional; settings: RXF 393, 48 h; procedure, shortened: as §1
OVCAR-5 = assay: Cytotoxicity against human OVCAR5 cells after 2 days by sulforhodamine B assay; assay type: functional; settings: OVCAR-5, 48 h; procedure, shortened: as §1
MDA-MB-435 = assay: Cytotoxicity against human MDA-MB-435 cells after 2 days by sulforhodamine B assay; assay type: functional; settings: MDA-MB-435, 48 h; procedure, shortened: as §1
SK-MEL-2 = assay: Cytotoxicity against human SK-MEL-2 cells after 2 days by sulforhodamine B assay; assay type: functional; settings: SK-MEL-2, 48 h; procedure, shortened: as §1
Malme-3M = assay: Cytotoxicity against human MALME-3M cells after 2 days by sulforhodamine B assay; assay type: functional; settings: 48 h; procedure, shortened: as §1
SF-539 = assay: Cytotoxicity against human SF539 cells after 2 days by sulforhodamine B assay; assay type: functional; settings: SF-539, 48 h; procedure, shortened: as §1
SF-268 = assay: Cytotoxicity against human SF268 cells after 2 days by sulforhodamine B assay; assay type: functional; settings: SF-268, 48 h; procedure, shortened: as §1
HCT-15 = assay: Cytotoxicity against human HCT15 cells after 2 days by sulforhodamine B assay; assay type: functional; settings: HCT-15, 48 h; procedure, shortened: as §1
HCT-116 = assay: Cytotoxicity against human HCT116 cells after 2 days by sulforhodamine B assay; assay type: functional; settings: HCT-116, 48 h; procedure, shortened: as §1
HCC 2998 = assay: Cytotoxicity against human HCC2998 cells after 2 days by sulforhodamine B assay; assay type: functional; settings: HCC 2998, 48 h; procedure, shortened: as §1
NCI-H460 = assay: Cytotoxicity against human NCI-H460 cells after 2 days by sulforhodamine B assay; assay type: functional; settings: NCI-H460, 48 h; procedure, shortened: as §1
NCI-H322M = assay: Cytotoxicity against human NCI-H322M cells after 2 days by sulforhodamine B assay; assay type: functional; settings: 48 h; procedure, shortened: as §1
HOP-92 = assay: Cytotoxicity against human HOP92 cells after 2 days by sulforhodamine B assay; assay type: functional; settings: HOP-92, 48 h; procedure, shortened: as §1
NCI-H226 = assay: Cytotoxicity against human NCI-H226 cells after 2 days by sulforhodamine B assay; assay type: functional; settings: NCI-H226, 48 h; procedure, shortened: as §1
NCI-H23 = assay: Cytotoxicity against human NCI-H23 cells after 2 days by sulforhodamine B assay; assay type: functional; settings: NCI-H23, 48 h; procedure, shortened: as §1
A549 = assay: Cytotoxicity against human A549/ATCC cells after 2 days by sulforhodamine B assay; assay type: functional; settings: A549, 48 h; procedure, shortened: as §1
RPMI-8226 = assay: Cytotoxicity against human RPMI8226 cells after 2 days by sulforhodamine B assay; assay type: functional; settings: RPMI-8226, 48 h; procedure, shortened: as §1
MOLT-4 = assay: Cytotoxicity against human MOLT4 cells after 2 days by sulforhodamine B assay; assay type: functional; settings: MOLT-4, 48 h; procedure, shortened: as §1
K562 = assay: Cytotoxicity against human K562 cells after 2 days by sulforhodamine B assay; assay type: functional; settings: K562, 48 h; procedure, shortened: as §1
HL-60(TB) = assay: Cytotoxicity against human HL-60(TB) cells after 2 days by sulforhodamine B assay; assay type: functional; settings: HL-60, 48 h
Procedure, shortened: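 NCI60 multi-dose screen: cells exposed to compound over a 5-log mol/L concentration range for 2 days, then fixed and stained with sulphorhodamine B and optical density read. Growth inhibition calculated relative to time-zero control and untreated cells; GI50 reported as average of two replicates.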

CCRF-CEM = assay: Cytotoxicity against human CCRF-CEM cells after 2 days by sulforhodamine B assay; assay type: functional; settings: 48 h; procedure, shortened: as §1
MCF7 [1] = assay: Cytotoxicity against human ER positive MCF7 cells assessed as cell viability at 1 uM after 72 hrs by MTT assay; assay type: functional, cell-based
Procedure, shortened: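 Lines kept in DMEM with 10% fetal bovine serum and 1% penicillin/streptomycin at 37 °C, 5% CO2. Compound applied at 1 µM for 72 h, then standard MTT reduction read-out. Viability given as mean percentage of formazan formed by treated cells relative to mock-treated cells (0.1% DMSO). Run in quadruplicate, standard error, Student's t-test.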

MDA-MB-468 = assay: Cytotoxicity against human MDA-MB-468 cells after 2 days by sulforhodamine B assay; assay type: functional; settings: MDA-MB-468, 48 h; procedure, shortened: as §1
[2] = Cytotoxicity against human Hs578T cells after 2 days by sulforhodamine B assay; assay type: functional; settings: Hs-578T, 48 h; procedure, shortened: as §1
BT-549 = assay: Cytotoxicity against human BT549 cells after 2 days by sulforhodamine B assay; assay type: functional; settings: BT-549, 48 h; procedure, shortened: as §1
MDA-MB-231 = assay: Cytotoxicity against human MDA-MB-231 cells after 2 days by sulforhodamine B assay; assay type: functional; settings: MDA-MB-231, 48 h; procedure, shortened: as §1
MCF7 [3] = assay: Cytotoxicity against human MCF7 cells after 2 days by sulforhodamine B assay; assay type: functional; settings: MCF7, 48 h; procedure, shortened: as §1
DU-145 = assay: Cytotoxicity against human DU145 cells after 2 days by sulforhodamine B assay; assay type: functional; settings: DU-145, 48 h; procedure, shortened: as §1
[4] = read-out: LC50 (the source's name)

Which results are given for `CC/C(=C(/c1ccc(OCCN(C)C)cc1)c1ccc(OC(=O)CCCCCCCCC(=O)C2=C(C)/C(=C/c3[nH]c(-c4ccc[nH]4)cc3OC)N=C2C)cc1)c1ccccc1`?
GI50 (PC-3): 5.89 µM; LC50 (concentration killing 50% of cells) (PC-3): > 100 µM; TGI (PC-3): > 100 µM; GI50 (RXF 393): 13.8 µM; LC50 (concentration killing 50% of cells) (RXF 393): > 100 µM; TGI (RXF 393): > 100 µM; GI50 (OVCAR-5): > 100 µM; LC50 (OVCAR-5): > 100 µM; TGI (OVCAR-5): > 100 µM; GI50 (MDA-MB-435): 4.57 µM; TGI (MDA-MB-435): > 100 µM; CC50 (MDA-MB-435; [4]): > 100 µM; GI50 (SK-MEL-2): 30.9 µM; LC50 (SK-MEL-2): > 100 µM; TGI (SK-MEL-2): > 100 µM; GI50 (Malme-3M): 40.7 µM; LC50 (Malme-3M): > 100 µM; TGI (Malme-3M): > 100 µM; GI50 (SF-539): 12 µM; LC50 (SF-539): > 100 µM; TGI (SF-539): 50.1 µM; GI50 (SF-268): 6.61 µM; LC50 (concentration killing 50% of cells) (SF-268): > 100 µM; TGI (SF-268): > 100 µM; GI50 (HCT-15): 5.13 µM; LC50 (HCT-15): > 100 µM; TGI (HCT-15): 97.7 µM; GI50 (HCT-116): 3.39 µM; LC50 (concentration killing 50% of cells vs time zero) (HCT-116): > 100 µM; TGI (HCT-116): 21.9 µM; GI50 (HCC 2998): > 100 µM; LC50 (50% lethal concentration) (HCC 2998): > 100 µM; TGI (HCC 2998): > 100 µM; GI50 (NCI-H460): 4.27 µM; LC50 (NCI-H460): > 100 µM; TGI (NCI-H460): > 100 µM; GI50 (NCI-H322M): > 100 µM; LC50 (concentration killing 50% of cells) (NCI-H322M): > 100 µM; TGI (NCI-H322M): > 100 µM; GI50 (HOP-92): 1.95 µM; CC50 (HOP-92; [4]): > 100 µM; GI50 (NCI-H226): > 100 µM; LC50 (NCI-H226): > 100 µM; TGI (NCI-H226): > 100 µM; GI50 (NCI-H23): 47.9 µM; LC50 (concentration killing 50% of cells) (NCI-H23): > 100 µM; TGI (NCI-H23): > 100 µM; GI50 (A549): 4.17 µM; LC50 (concentration giving 50% net cell kill) (A549): > 100 µM; TGI (A549): > 100 µM; GI50 (RPMI-8226): 3.72 µM; LC50 (concentration killing 50% of cells present at time zero) (RPMI-8226): > 100 µM; TGI (RPMI-8226): > 100 µM; GI50 (MOLT-4): 5.13 µM; TGI (MOLT-4): > 100 µM; CC50 (MOLT-4; [4]): > 100 µM; GI50 (K562): 4.57 µM; LC50 (concentration killing 50% of cells) (K562): > 100 µM; TGI (K562): > 100 µM; GI50 (HL-60(TB)): 12.3 µM; TGI (HL-60(TB)): > 100 µM; CC50 (HL-60(TB); [4]): > 100 µM; GI50 (CCRF-CEM): 0.76 µM; TGI (CCRF-CEM): > 100 µM; CC50 (CCRF-CEM; [4]): > 100 µM; Activity (MCF7 [1]): inactive; GI50 (MDA-MB-468): 3.63 µM; LC50 (MDA-MB-468): > 100 µM; TGI (MDA-MB-468): > 100 µM; GI50 [2]: 4.79 µM; TGI [2]: 85.1 µM; CC50 [2, 4]: > 100 µM; GI50 (BT-549): 5.25 µM; LC50 (concentration killing 50% of cells present at time zero) (BT-549): > 100 µM; TGI (BT-549): > 100 µM; GI50 (MDA-MB-231): 3.39 µM; LC50 (MDA-MB-231): > 100 µM; TGI (MDA-MB-231): 18.2 µM; GI50 (MCF7 [3]): 0.16 µM; LC50 (concentration giving 50% net cell kill) (MCF7 [3]): > 100 µM; TGI (MCF7 [3]): 11 µM; GI50 (DU-145): 8.13 µM; LC50 (concentration killing 50% of starting cells) (DU-145): > 100 µM; TGI (DU-145): > 100 µM
